Assay results gathered from unrelated publications.
Each line is one published result; the experiments were not run side by side.
Target: Ribosomal protein S6 kinase beta-1 (RPS6KB1, Homo sapiens, UniProt P23443)

| SMILES | assay | conditions | endpoint | result |
| --- | --- | --- | --- | --- |
| COc1ccc2oc(-c3ccc4nc(N)oc4c3)c/c(=N\c3ccccc3NC(=O)CCN)c2c1 | binding | 1 µM | remaining binding | 98% |
| CC(C)S(=O)(=O)c1ccc2nccc(Nc3ccc4sc(C5CCCC5)nc4c3)c2c1 | enzyme activity, inhibitor | 1 µM | activity vs control | 110% |
| C[C@H]1CC[C@H](n2c3cnccc3c3cnc(Nc4ccc5c(n4)CCN(C(=O)CO)C5)nc32)CC1 | cell-free assay | 1 µM | remaining signal | 78% |
| C=CC(=O)N1CCC([C@@H]2CCNc3c(C(N)=O)c(-c4ccc(Oc5ccccc5)cc4)nn32)CC1 | enzyme activity, inhibitor | 1 µM | inhibition | 1% |
| Cc1ccc(NC(=O)c2ccnc(C(F)(F)F)c2)cc1-c1cc(OCCO)nc(N2CCOCC2)c1 | binding | 1 µM | remaining binding | 100% |
| CO[C@@H]1[C@H](N(C)C(=O)c2ccccc2)C[C@H]2O[C@]1(C)n1c3ccccc3c3c4c(c5c6ccccc6n2c5c31)C(=O)NC4 | enzyme activity, inhibitor | 1 µM | inhibition | 36% |
| Cc1cc(O)c(-c2ccc([C@@H](C)CN(C)C)cc2)c2c1[nH]c(=O)c1sccc12 | enzyme activity, inhibitor | 0.1 µM | inhibition | -5.29% |
| CCCCC(=O)Nc1ccc(-c2ccc3ncn(CCC)c(=O)c3c2)cn1 | binding, competition with immobilised ligand | 0.5 µM | remaining binding | 98% |
